Test results from ChEMBL document CHEMBL1123566, “Synthesis and cardiac electrophysiological activity of 2- and 3-[(substituted phenyl)alkyl]quinuclidines. Structure-activity relationships” (1987).
Where “and” joins values, the source holds several entries; their conditions need not be identical. Identical values can stand only once.

Legend:
Canis familiaris [1] = species on record: Canis familiaris; test: In vitro electrophysiological evaluation in canine cardiac ventricular muscle reported as maximum % change for conduction time(CT) at 0.1-100 uM concentration range; Minimal (<IO%increase or a decrease in CT); type: functional, Canis lupus familiaris, Muscle tissue
How it was run: (§1)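 Canine right ventricle and papillary muscle strips in oxygenated Tyrode's solution, fitted with stimulating and recording electrodes. The extra-stimulus conduction-interval method was adapted for in vitro use. FRP and CT were read from a conduction-interval curve before and after various compound concentrations, and expressed as percent change from control. Compounds were taken from 10 mM deionized-water stock into Tyrode's. Each strip was used once as its own control.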

Canis familiaris [2] = species on record: Canis familiaris; test: In vitro electrophysiological evaluation in canine cardiac Purkinje fibres reported as percent change Vmax concentration range of 1-100 uM; Minimal (<IO%increase or a decrease in CT; Minimal (<IO%increase or a decrease in CT); type: functional; details: Canis lupus familiaris; Purkinje fiber
How it was run: (§2)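 Canine cardiac Purkinje fibres, intracellular microelectrode recording, paced at a basic cycle length of 1 s. APD95 and Vmax read simultaneously. Compound: 10 mM stock in deionized water, diluted into Tyrode's solution, tested over the stated concentration range. Each fibre used once as its own control. Result is % change from control, given at 10 µM or as the maximum with its concentration. M = <10% decrease or an increase in Vmax.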

Canis familiaris [3] = species on record: Canis familiaris; test: In vitro electrophysiological evaluation in canine cardiac Purkinje fibres reported as percent change Vmax concentration range of 0.1-100 uM; Minimal (<IO%increase or a decrease in CT); type: functional; details: Canis lupus familiaris; Purkinje fiber; how it was run: as §2
Canis familiaris [4] = species on record: Canis familiaris; test: In vitro electrophysiological evaluation in canine cardiac Purkinje fibres reported as maximum percent change Vmax concentration range of 0.1-30 uM; type: functional; details: Canis lupus familiaris; Purkinje fiber; how it was run: as §2
Canis familiaris [5] = species on record: Canis familiaris; test: In vitro electrophysiological activity in canine cardiac Purkinje fibres given as maximum % change for action potential duration at 100 uM concentration; type: functional, Canis lupus familiaris, Purkinje fiber
How it was run: (§3)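 Canine cardiac Purkinje fibres, intracellular recording at 1 s basic cycle length, over cumulative concentration ranges. Compound 10 mM stock in deionized water diluted into Tyrode's. Each fibre used once as its own control. Value is the maximum % change from control in APD at 95% repolarization, with the concentration where it occurred; both values given if a biphasic response (>20% reversal) occurred.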

Canis familiaris [6] = species on record: Canis familiaris; test: In vitro electrophysiological evaluation in canine cardiac ventricular muscle reported as % change for the functional refractory period (FRP) concentration range of 0.1-100 uM; parameters: species or system Canis lupus familiaris, Muscle tissue; how it was run: as §1
Canis familiaris [7] = species on record: Canis familiaris; test: In vitro electrophysiological evaluation in canine cardiac Purkinje fibres reported as percent change Vmax concentration range of 0.1-100 uM; type: functional; details: Canis lupus familiaris; Purkinje fiber; how it was run: as §2
Canis familiaris [8] = species on record: Canis familiaris; test: In vitro electrophysiological evaluation in canine cardiac ventricular muscle reported as % change for conduction time(CT) at 0.1-100 uM concentration range; Minimal (<IO%increase or a decrease in CT); type: functional, Canis lupus familiaris, Muscle tissue
Canis familiaris [9] = species on record: Canis familiaris; test: In vitro electrophysiological evaluation in canine cardiac Purkinje fibres reported as % change for action potential duration at 0.1-30 uM concentration range; type: functional, Canis lupus familiaris, Purkinje fiber; how it was run: as §2
Canis familiaris [10] = species on record: Canis familiaris; test: In vitro electrophysiological activity in canine cardiac Purkinje fibres given as maximum % change for action potential duration at 0.1-100 uM concentration; type: functional, Canis lupus familiaris, Purkinje fiber; how it was run: as §3
Canis familiaris [11] = species on record: Canis familiaris; test: In vitro electrophysiological activity in canine cardiac Purkinje fibres given as maximum % change for action potential duration t 100 uM concentration; type: functional, Canis lupus familiaris, Purkinje fiber; how it was run: as §3
Canis familiaris [12] = species on record: Canis familiaris; test: In vitro electrophysiological evaluation in canine cardiac Purkinje fibres reported as percent change Vmax concentration range of 0.1-30 uM; type: functional; details: Canis lupus familiaris; Purkinje fiber; how it was run: as §2
Canis familiaris [13] = species on record: Canis familiaris; test: In vitro electrophysiological activity in canine cardiac Purkinje fibres given as maximum % change for action potential duration at 95% repolarization at 1 uM concentration; type: functional, Canis lupus familiaris, Purkinje fiber; how it was run: as §3
Canis familiaris [14] = species on record: Canis familiaris; test: In vitro electrophysiological evaluation in canine cardiac ventricular muscle reported as maximum % change for functional refractory period (FRP) at 0.1-100 uM concentration range; parameters: species or system Canis lupus familiaris, Muscle tissue
Canis familiaris [15] = species on record: Canis familiaris; test: In vitro electrophysiological activity in canine cardiac Purkinje fibres given as maximum % change for action potential duration at 10 uM concentration; type: functional, Canis lupus familiaris, Purkinje fiber; how it was run: as §3
Canis familiaris [16] = species on record: Canis familiaris; test: In vitro electrophysiological evaluation in canine cardiac Purkinje fibres reported as % change for action potential duration at 1-100 uM concentration range; type: functional, Canis lupus familiaris, Purkinje fiber; how it was run: as §2
Canis familiaris [17] = species on record: Canis familiaris; test: In vitro electrophysiological evaluation in canine cardiac Purkinje fibres reported as maximum percent change Vmax concentration range of 1-100 uM; M = Minimal(<IO%increase or a decrease in CT); type: functional; details: Canis lupus familiaris; Purkinje fiber; how it was run: as §2
Canis familiaris [18] = species on record: Canis familiaris; test: (§4) In vitro electrophysiological evaluation in canine cardiac Purkinje fibres reported as % change for action potential duration at 0.1-100 uM concentration range; type: functional, Canis lupus familiaris, Purkinje fiber; how it was run: as §2
Canis familiaris [19] = species on record: Canis familiaris; test: as §4; type: functional, Canis lupus familiaris, Purkinje fiber; how it was run: as §2; remark: listed apart in the source
Canis familiaris [20] = species on record: Canis familiaris; test: (§5) In vitro electrophysiological evaluation in canine cardiac occurred is 100.; type: functional; details: Canis lupus familiaris; Heart
Canis familiaris [21] = species on record: Canis familiaris; test: (§6) In vitro electrophysiological activity in canine cardiac occurred is 100.; type: functional, Canis lupus familiaris, Heart
Canis familiaris [22] = species on record: Canis familiaris; test: as §6; type: functional, Canis lupus familiaris, Heart; remark: listed apart in the source
Canis familiaris [23] = species on record: Canis familiaris; test: In vitro electrophysiological evaluation in canine cardiac Purkinje fibres reported as percent change Vmax at 10 uM at concentration range of 0.1-100 uM; Minimal (<10% decrease or increase in Vmax).; type: functional, organism-based; details: Canis lupus familiaris, Purkinje fiber; how it was run: as §2
Canis familiaris [24] = species on record: Canis familiaris; test: In vitro electrophysiological evaluation in canine cardiac ventricular muscle reported as % change for the functional refractory period (FRP) at 10 uM at concentration range of 0.1-100 uM; parameters: species or system Canis lupus familiaris, Muscle tissue; how it was run: as §1
Canis familiaris [25] = species on record: Canis familiaris; test: In vitro electrophysiological evaluation in canine cardiac Purkinje fibres reported as % change for action potential duration at 10 uM at 1-30 uM concentration range; type: functional, Canis lupus familiaris, Purkinje fiber
How it was run: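 Canine cardiac Purkinje fibers, intracellular recording, paced at a basic cycle length of 1 s. APD95 and Vmax are recorded together across cumulative concentrations. Compound is a 10 mM aqueous stock diluted into Tyrode's solution. Each fiber is used once as its own control. Readouts are percent change from control at 10 μM, and the maximum change with the concentration where it occurred.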

Canis familiaris [26] = species on record: Canis familiaris; test: In vitro electrophysiological evaluation in canine cardiac ventricular muscle reported as maximum % change for conduction time(CT) at 0.1-100 uM concentration range; Minimal (<10% decrease or increase in […]).; type: functional, Canis lupus familiaris, Muscle tissue
How it was run: (§7)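 Canine right ventricular/papillary muscle strips in oxygenated Tyrode's, extracellular extra-stimulus conduction-interval method. FRP and CT are read from conduction-interval curves before and during rising concentrations. Compound is a 10 mM aqueous stock diluted into Tyrode's. Each strip is used once as its own control. Readouts are percent change from control at 10 μM, plus the maximum change with its concentration.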

Canis familiaris [27] = species on record: Canis familiaris; test: as §6; type: functional, Canis lupus familiaris, Heart; remark: listed apart in the source
Canis familiaris [28] = species on record: Canis familiaris; test: In vitro electrophysiological evaluation in canine cardiac Purkinje fibres reported as maximum percent change Vmax concentration range of 0.1-100 uM; Minimal (<10% decrease or increase in Vmax).; type: functional; details: Canis lupus familiaris; Purkinje fiber; how it was run: as §2
Canis familiaris [29] = species on record: Canis familiaris; test: In vitro electrophysiological evaluation in canine cardiac Purkinje fibres reported as percent change Vmax at 10 uM at concentration range of 1-30 uM; Minimal (<10% decrease or increase in Vmax).; type: functional; details: Canis lupus familiaris, Purkinje fiber
Canis familiaris [30] = species on record: Canis familiaris; test: as §6; type: functional, Canis lupus familiaris, Heart; remark: listed apart in the source
Canis familiaris [31] = test: Effective dose administered intravenously to elicit Antiarrhythmic efficacy in anesthetized dogs was reported; Number of animals effective at that dose is 1.; type: functional, Canis lupus familiaris, Heart
How it was run: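 Dogs are anesthetized and the chest reopened. Stimulating and recording electrodes go on the myocardium. Reproducible PES-induced sustained VT or VF is confirmed first; SVT is ended by burst pacing and VF by DC countershock. Compound is given iv in 0.9% saline and inducibility retested. A dose counts as effective when SVT/VF cannot be reinduced in two of three animals.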

Canis familiaris [32] = species on record: Canis familiaris; test: In vitro electrophysiological evaluation in canine cardiac ventricular muscle reported as maximum % change for functional refractory period (FRP) at 0.1-100 uM concentration range; concentration at which it occurred is 100.; parameters: species or system Canis lupus familiaris, Muscle tissue
Canis familiaris [33] = species on record: Canis familiaris; test: In vitro electrophysiological evaluation in canine cardiac Purkinje fibres reported as % change for action potential duration at a concentration of 10 uM; type: functional, Canis lupus familiaris, Purkinje fiber; how it was run: as §2
Canis familiaris [34] = species on record: Canis familiaris; test: as §5; type: functional; details: Canis lupus familiaris; Heart; remark: listed apart in the source
Canis familiaris [35] = species on record: Canis familiaris; test: In vitro electrophysiological evaluation in canine cardiac ventricular muscle reported as % change for conduction time(CT) at 10 uM at 0.1-100 uM concentration range; Minimal (<10% decrease or increase in […]).; type: functional, Canis lupus familiaris, Muscle tissue; how it was run: as §7
Canis familiaris [36] = species on record: Canis familiaris; test: as §5; type: functional; details: Canis lupus familiaris; Heart; remark: listed apart in the source
Canis familiaris [37] = species on record: Canis familiaris; test: In vitro electrophysiological evaluation in canine cardiac Purkinje fibres reported as percent change Vmax at 10 uM at concentration range of 5-100 uM; Minimal (<10% decrease or increase in Vmax).; type: functional; details: Canis lupus familiaris, Purkinje fiber

Cl.Clc1ccc(CCCC2CC3CCN2CC3)cc1 (configuration not stated)
CT (Canis familiaris [1]): <10%
Vmax (Canis familiaris [2]): < 10%
Vmax (Canis familiaris [3]): -13% and < 10%
Vmax (Canis familiaris [4]): < 10%
APD95 (Canis familiaris [5]): 21%
FRP (Canis familiaris [6]): 25%
Vmax (Canis familiaris [7]): -10%
CT (Canis familiaris [8]): <10%
APD95 (Canis familiaris [9]): 30%
APD95 (Canis familiaris [10]): 13%
APD95 (Canis familiaris [11]): -20%
Vmax (Canis familiaris [12]): -23%
APD95 (Canis familiaris [13]): 40%
FRP (Canis familiaris [14]): 25%
APD95 (Canis familiaris [15]): 30% and 12%
APD95 (Canis familiaris [16]): -20%
Vmax (Canis familiaris [17]): < 10%
APD95 (Canis familiaris [18]): 21% and 12%
APD95 (Canis familiaris [19]): 2%

CCN(CC)CC(=O)Nc1c(C)cccc1C [LIDOCAINE]
Vmax (Canis familiaris [20]): -10%
APD95 (Canis familiaris [21]): -43%
APD95 (Canis familiaris [22]): -43%
Vmax (Canis familiaris [23]): < 10%
FRP (Canis familiaris [24]): 6% and 4% and 2%
APD95 (Canis familiaris [25]): -30%
CT (Canis familiaris [26]): <10%
APD95 (Canis familiaris [27]): -48%
Vmax (Canis familiaris [28]): < 10%
Vmax (Canis familiaris [29]): < 10%
APD95 (Canis familiaris [30]): -33%
Effective dose (Canis familiaris [31]): 3 mg/kg
FRP (Canis familiaris [32]): 23% and 8% and 18%
APD95 (Canis familiaris [33]): -23%
Vmax (Canis familiaris [34]): -42%
CT (Canis familiaris [35]): <10%
Vmax (Canis familiaris [36]): -11%
Vmax (Canis familiaris [37]): < 10%
